# Results reported in ChEMBL document CHEMBL1149098, “Design, synthesis, and evaluation of novel thienopyrrolizinones as antitubulin agents” (J Med Chem, 2004).
# Key:
# [1] = system: L1210; test: In vitro antiproliferative activity against L1210 cell line, activity expressed as growth inhibition; type: functional; conditions: Mus musculus
# Outline: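 MTT proliferation assay. Adherent cells trypsinized and seeded at densities keeping controls in exponential growth. Drug exposure for four doubling times, at most 7 days. MTT (5 mg/mL stock) added for 4 h at 37 °C, formazan dissolved in DMSO, OD read at 540 nm. % growth from treated/control OD, tri- or hexaplicates averaged against log concentration. GI50 from linear regression on the linear zone.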
# [2] = system: Homo sapiens; test: Compound was evaluated for anticancer activity in the hollow fiber assay, activity expressed as ip score; type: functional
# Outline: (§1)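 Mouse hollow-fiber model: PVDF fibres holding 12 human tumour cell lines implanted ip and sc. Drug in 10% DMSO in saline/Tween-80, given ip once daily for four doses at each of two dose levels, triplicate. Fibres collected the day after the last dose for viable cell mass. Each ≥50% reduction versus vehicle controls scores 2, summed per site.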
# [3] = system: Homo sapiens; test: Compound was evaluated for anticancer activity in the hollow fiber assay, activity expressed as sc score; type: functional; outline: as §1
# [4] = species: Homo sapiens; test: Compound was evaluated for anticancer activity in the hollow fiber assay, activity expressed as total score; type: functional; outline: as §1
# [5] = system: MDA-N; test: Cytotoxicity against human breast MDA-N cell line; type: functional
# [6] = system: NCI-H522; test: Cytotoxicity against human NSCL NCI-H522 cell line; type: functional
# [7] = system: SW-620; test: Cytotoxicity against human colon SW-620 cell line; type: functional
# [8] = system: RXF 393; test: Cytotoxicity against human renal XF-393 cell line; type: functional
# [9] = system: PC-3; test: Cytotoxicity against human prostate PC-3 cell line; type: functional
# [10] = system: CCRF-CEM; test: Cytotoxicity against human leukemia CCRF-CEM cell line; type: functional
# [11] = system: M14; test: Cytotoxicity against human melanoma M-14 cell line; type: functional
# [12] = system: Mus musculus; test: In vivo anticancer activity against an ip P388 murine model after intraperitoneal administration of 100 mg/kg compound; type: functional
# Outline: (§2)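 Female B6D2F1 mice, 4–6 weeks old, 20–22 g, inoculated ip with 10^6 P388 leukemia cells. Single ip or iv injection on day 1 at the listed dose (range 25–400 mg/kg). BCNU run as internal reference. Median survival of treated versus control mice gives T/C (%). Activity threshold set at T/C 125%.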
# [13] = system: Mus musculus; test: In vivo anticancer activity against an ip P388 murine model after intraperitoneal administration of 200 mg/kg compound; type: functional; outline: as §2
# [14] = system: Mus musculus; test: In vivo anticancer activity against an ip P388 murine model after intraperitoneal administration of 25 mg/kg compound; type: functional; outline: as §2
# [15] = system: Mus musculus; test: In vivo anticancer activity against an ip P388 murine model after intraperitoneal administration of 400 mg/kg compound; type: functional; outline: as §2
# [16] = system: Mus musculus; test: In vivo anticancer activity against an ip P388 murine model after intraperitoneal administration of 50 mg/kg compound; type: functional; outline: as §2
# [17] = system: Mus musculus; test: In vivo anticancer activity against an ip P388 murine model after intravenous administration of 100 mg/kg compound; type: functional; outline: as §2
# [18] = system: Mus musculus; test: In vivo anticancer activity against an ip P388 murine model after intravenous administration of 200 mg/kg compound; type: functional; outline: as §2
# [19] = system: Mus musculus; test: In vivo anticancer activity against an ip P388 murine model after intravenous administration of 25 mg/kg compound; type: functional; outline: as §2
# [20] = system: Mus musculus; test: In vivo anticancer activity against an ip P388 murine model after intravenous administration of 400 mg/kg compound; type: functional; outline: as §2
# [21] = system: Mus musculus; test: In vivo anticancer activity against an ip P388 murine model after intravenous administration of 50 mg/kg compound; type: functional; outline: as §2
# [22] = biological target: Tubulin (Bos taurus, UniProt Q6B856+Q862L2+Q862F3); test: Inhibitory concentration against calf tubulin polymerization; type: protein assay
# Outline: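 Calf brain tubulin purified by three assembly–disassembly cycles, about 2–3 mg/mL in 0.1 M MES, 0.5 mM MgCl2, 2 mM EGTA, 1 mM GTP, pH 6.6. Assembly followed continuously by turbidimetry at 37 °C. IC50 is the concentration halving the maximum assembly rate of drug-free tubulin. Deoxypodophyllotoxin measured the same day as reference.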
structure (smiles),measurement,setting,value
CCCCOc1ccc(-c2csc3c2-n2cccc2C3=O)cc1,GI50,[1],29.6 µM
O=C1c2scc(-c3ccc4c(c3)OCO4)c2-n2cccc21,GI50,[1],4.2 µM
CCOc1ccc(-c2csc3c2-n2cccc2C3=O)cc1,GI50,[1],0.43 µM
CC(C)Oc1ccc(-c2csc3c2-n2cccc2C3=O)cc1,GI50,[1],12.2 µM
COc1ccc(-c2c[nH]c3c2-n2cccc2C3=O)cc1OC,GI50,[1],11.8 µM
COc1ccc(-c2cccc3c2-n2cccc2C3=O)cc1OC,GI50,[1],72.2 µM
COc1ccc(-c2csc3c2-n2cccc2C3=O)cc1,Activity,[2],16
same,Activity,[3],0
same,Activity,[4],16
same,GI50,[1],0.19 µM
same,GI50,[5],0.0126 µM
same,GI50,[6],0.0158 µM
same,GI50,[7],0.0251 µM
same,GI50,[8],0.0631 µM
same,GI50,[9],0.0398 µM
same,GI50,[10],0.0316 µM
same,GI50,[11],0.0316 µM
COc1ccc(-c2cc3c(s2)C(=O)c2cccn2-3)cc1,GI50,[1],9.4 µM
CCCOc1ccc(-c2csc3c2-n2cccc2C3=O)cc1,GI50,[1],28.1 µM
Cc1csc2c1-n1cccc1C2=O,GI50,[1],> 100 µM
COc1ccc(-c2csc3c2-n2cccc2/C3=N/OCCCN(C)C)cc1,GI50,[1],3.9 µM
O=C1c2cccc(-c3ccco3)c2-n2cccc21,GI50,[1],27.6 µM
O=C1c2scc(-c3ccc(O)c(O)c3)c2-n2cccc21,GI50,[1],0.28 µM
same,T/C,[12],134%
same,T/C,[13],133%
same,T/C,[14],111%
same,T/C,[15],149%
same,T/C,[16],118%
same,T/C,[17],105%
same,T/C,[18],103%
same,T/C,[19],95%
same,T/C,[20],21%
same,T/C,[21],101%
same,IC50,[22],21 µM
COc1cccc(-c2csc3c2-n2cccc2C3=O)c1,GI50,[1],5.2 µM
COc1cc(-c2csc3c2-n2cccc2C3=O)ccc1OCc1ccccc1,GI50,[1],24.1 µM
COc1ccc(-c2csc3c2-n2cccc2C3O)cc1 (stereo unspecified),GI50,[1],4.9 µM
COc1ccc(-c2csc3c2-n2cccc2C3=O)cc1OC,GI50,[1],11.7 µM
same,IC50,[22],19 µM
COc1ccc(-c2coc3c2-n2cccc2C3=O)cc1OC,GI50,[1],24.2 µM
COc1cc(-c2csc3c2-n2cccc2C3=O)ccc1O,GI50,[1],8 µM
